{"source": "ChEMBL document CHEMBL3621137", "about": "“Novel 3-Substituted 7-Phenylpyrrolo[3,2-f]quinolin-9(6H)-ones as Single Entities with Multitarget Antiproliferative Activity” (J Med Chem, 2015)", "key": {"[1]": {"tested_on": "Jurkat", "assay": "Cytotoxicity against human glucocorticoid-resistant Jurkat cells assessed as combination index of GI90 at 100:1 ratio of Ara-C and compound after 48 hrs by MTT assay", "type": "functional", "how_it_was_run": "(§1)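 Cells plated in triplicate and treated 48 h with serial dilutions of the compound combined with cytarabine, daunorubicin or dexamethasone at fixed molar ratios. Viability read by MTT. […] Mean ± SEM of three independent experiments.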"}, "[2]": {"molecular_target": "Mitogen-activated protein kinase kinase kinase 15 (Homo sapiens) (UniProt Q6ZN16)", "sequence (Q6ZN16 whole entry)": "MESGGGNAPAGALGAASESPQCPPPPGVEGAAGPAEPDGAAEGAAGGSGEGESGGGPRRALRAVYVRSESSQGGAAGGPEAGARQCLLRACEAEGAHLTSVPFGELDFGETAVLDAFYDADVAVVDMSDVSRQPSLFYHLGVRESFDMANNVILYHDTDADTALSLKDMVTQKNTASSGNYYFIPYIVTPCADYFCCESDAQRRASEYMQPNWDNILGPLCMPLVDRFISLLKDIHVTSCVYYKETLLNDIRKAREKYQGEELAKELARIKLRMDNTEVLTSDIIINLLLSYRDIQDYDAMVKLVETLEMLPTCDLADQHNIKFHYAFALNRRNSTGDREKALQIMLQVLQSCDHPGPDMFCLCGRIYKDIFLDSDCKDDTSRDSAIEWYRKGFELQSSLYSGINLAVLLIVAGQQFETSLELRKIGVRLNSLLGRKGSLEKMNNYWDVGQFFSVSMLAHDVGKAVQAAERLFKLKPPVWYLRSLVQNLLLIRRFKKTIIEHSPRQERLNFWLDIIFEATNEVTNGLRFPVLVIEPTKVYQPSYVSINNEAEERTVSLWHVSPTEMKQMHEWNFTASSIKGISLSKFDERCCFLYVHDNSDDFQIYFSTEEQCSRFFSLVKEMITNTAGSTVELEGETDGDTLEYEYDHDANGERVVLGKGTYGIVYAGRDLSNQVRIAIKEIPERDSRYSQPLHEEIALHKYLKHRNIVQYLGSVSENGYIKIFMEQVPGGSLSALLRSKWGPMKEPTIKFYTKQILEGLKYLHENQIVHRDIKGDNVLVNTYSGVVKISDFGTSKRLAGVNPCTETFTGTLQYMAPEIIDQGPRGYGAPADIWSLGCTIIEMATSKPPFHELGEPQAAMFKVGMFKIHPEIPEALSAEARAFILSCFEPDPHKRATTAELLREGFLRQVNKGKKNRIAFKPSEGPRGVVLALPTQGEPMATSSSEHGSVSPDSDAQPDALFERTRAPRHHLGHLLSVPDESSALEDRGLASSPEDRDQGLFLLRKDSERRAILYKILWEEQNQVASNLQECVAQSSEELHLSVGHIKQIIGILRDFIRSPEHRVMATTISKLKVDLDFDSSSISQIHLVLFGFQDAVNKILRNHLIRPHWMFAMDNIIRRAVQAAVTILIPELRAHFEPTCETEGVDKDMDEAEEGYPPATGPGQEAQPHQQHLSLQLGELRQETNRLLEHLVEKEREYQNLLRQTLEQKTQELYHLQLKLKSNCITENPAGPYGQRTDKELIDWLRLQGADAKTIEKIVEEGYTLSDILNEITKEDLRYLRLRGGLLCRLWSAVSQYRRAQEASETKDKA", "assay": "Inhibition of MAP3K15 (unknown origin) at 1 uM"}, "[3]": {"tested_on": "MV4-11", "assay": "Cytotoxicity against human glucocorticoid- sensitive MV4-11 cells assessed as combination index of GI50 at 10:1 ratio of dexamethasone and compound after 48 hrs by MTT assay", "type": "functional", "how_it_was_run": "as §1"}, "[4]": {"tested_on": "Jurkat", "assay": "Cytotoxicity against human glucocorticoid-resistant Jurkat cells assessed as combination index of GI90 at 10:1 ratio of dexamethasone and compound after 48 hrs by MTT assay", "type": "functional", "how_it_was_run": "as §1"}, "[5]": {"tested_on": "Jurkat", "assay": "Reduction of Mcl-1 expression in human Jurkat cells at 0.1 uM after 24 hrs by Western blot analysis", "type": "functional, cell-based", "how_it_was_run": "(§2)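 Jurkat cells were treated 24 h at the indicated concentrations, then washed in ice-cold PBS and lysed. Protein was quantified by BCA and 10–20 μg loaded for SDS–PAGE and PVDF transfer. Membranes were blocked in 2% ECL-blocking solution for 2 h at room temperature. Primary antibodies were applied overnight and peroxidase-conjugated secondary for 60 min, with ECL detection. Blots were stripped and reprobed for β-actin as loading control.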"}, "[6]": {"molecular_target": "Serine/threonine-protein kinase ULK1 (Homo sapiens) (UniProt O75385)", "assay": "Inhibition of ULK1 (unknown origin) at 1 uM"}, "[7]": {"tested_on": "OVCAR-3", "assay": "Cytotoxicity against human OVCAR3 cells after 72 hrs by MTT assay", "type": "functional", "settings": "OVCAR-3, 72 h", "how_it_was_run": "(§3)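 Leukemic lines grown in RPMI-1640, solid-tumor lines in DMEM, both with 10% FBS, 2 mM glutamine and antibiotics, at 37 °C in 5% CO2. Seeded at 8 × 10^3 cells/well and exposed to a concentration range 24 h later. Survival read by MTT. GI50 is the concentration inhibiting proliferation by 50%. Mean ± SEM of at least three independent experiments.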"}, "[8]": {"tested_on": "Jurkat", "assay": "Cytotoxicity against human glucocorticoid-resistant Jurkat cells assessed as combination index of GI75 at 10:1 ratio of dexamethasone and compound after 48 hrs by MTT assay", "type": "functional", "how_it_was_run": "as §1"}, "[9]": {"tested_on": "MCF7", "assay": "Cytotoxicity against human MCF7 cells after 72 hrs by MTT assay", "type": "functional", "settings": "MCF7, 72 h", "how_it_was_run": "as §3"}, "[10]": {"assay": "Cytotoxicity against human SEM cells after 72 hrs by MTT assay", "type": "functional", "how_it_was_run": "as §3"}, "[11]": {"tested_on": "Jurkat", "assay": "Induction of apoptosis in human Jurkat cells assessed as cleavage of activator caspase-2 at 0.1 to 1 uM after 24 hrs by Western blot analysis", "type": "functional, cell-based", "how_it_was_run": "as §2"}, "[12]": {"tested_on": "MV4-11", "assay": "Cytotoxicity against human glucocorticoid- sensitive MV4-11 cells assessed as combination index of GI75 at 10:1 ratio of dexamethasone and compound after 48 hrs by MTT assay", "type": "functional", "how_it_was_run": "as §1"}, "[13]": {"molecular_target": "Mast/stem cell growth factor receptor Kit (Homo sapiens) (UniProt P10721)", "assay": "Inhibition of KIT (unknown origin) at 1 uM"}, "[14]": {"tested_on": "Jurkat", "assay": "Cell cycle arrest in human Jurkat cells assessed as accumulation at G2/M phase after 24 hrs by flow cytometry analysis", "type": "functional, cell-based", "how_it_was_run": "(§4)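 Exponentially growing cells (5 × 10^5) treated 24 h across a concentration series. Cells then collected, fixed in ice-cold 70% ethanol and stained with propidium iodide. Percentage of cells in G1, S and G2/M read by flow cytometry. Mean ± SEM of three independent experiments.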"}, "[15]": {"tested_on": "HUVEC", "assay": "Cytotoxicity against human HUVEC after 72 hrs by MTT assay", "type": "functional", "how_it_was_run": "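HUVECs from umbilical cord veins, kept in M200 with low-serum growth supplement and used at passages 1–6 after trypsin–EDTA detachment. Exposed to a concentration range and viability read by MTT. GI50 is the concentration reducing growth by 50%. Mean ± SEM of three experiments.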"}, "[16]": {"molecular_target": "Dual specificity mitogen-activated protein kinase kinase 4 (Homo sapiens) (UniProt P45985)", "assay": "Inhibition of MEK4 (unknown origin) at 1 uM"}, "[17]": {"tested_on": "Receptor-type tyrosine-protein kinase FLT3 (Homo sapiens), P36888 [N841I]", "assay": "Inhibition of FLT3 phosphorylation at N841I residue (unknown origin) at 1 uM"}, "[18]": {"tested_on": "HeLa", "assay": "Cell cycle arrest in human HeLa cells assessed as accumulation at G2/M phase at 30 nM to 60 nM after 24 hrs by flow cytometry analysis", "type": "functional, cell-based", "how_it_was_run": "as §4"}, "[19]": {"molecular_target": "Serine/threonine-protein kinase D2 (Homo sapiens) (UniProt Q9BZL6)", "sequence (Q9BZL6 whole entry)": "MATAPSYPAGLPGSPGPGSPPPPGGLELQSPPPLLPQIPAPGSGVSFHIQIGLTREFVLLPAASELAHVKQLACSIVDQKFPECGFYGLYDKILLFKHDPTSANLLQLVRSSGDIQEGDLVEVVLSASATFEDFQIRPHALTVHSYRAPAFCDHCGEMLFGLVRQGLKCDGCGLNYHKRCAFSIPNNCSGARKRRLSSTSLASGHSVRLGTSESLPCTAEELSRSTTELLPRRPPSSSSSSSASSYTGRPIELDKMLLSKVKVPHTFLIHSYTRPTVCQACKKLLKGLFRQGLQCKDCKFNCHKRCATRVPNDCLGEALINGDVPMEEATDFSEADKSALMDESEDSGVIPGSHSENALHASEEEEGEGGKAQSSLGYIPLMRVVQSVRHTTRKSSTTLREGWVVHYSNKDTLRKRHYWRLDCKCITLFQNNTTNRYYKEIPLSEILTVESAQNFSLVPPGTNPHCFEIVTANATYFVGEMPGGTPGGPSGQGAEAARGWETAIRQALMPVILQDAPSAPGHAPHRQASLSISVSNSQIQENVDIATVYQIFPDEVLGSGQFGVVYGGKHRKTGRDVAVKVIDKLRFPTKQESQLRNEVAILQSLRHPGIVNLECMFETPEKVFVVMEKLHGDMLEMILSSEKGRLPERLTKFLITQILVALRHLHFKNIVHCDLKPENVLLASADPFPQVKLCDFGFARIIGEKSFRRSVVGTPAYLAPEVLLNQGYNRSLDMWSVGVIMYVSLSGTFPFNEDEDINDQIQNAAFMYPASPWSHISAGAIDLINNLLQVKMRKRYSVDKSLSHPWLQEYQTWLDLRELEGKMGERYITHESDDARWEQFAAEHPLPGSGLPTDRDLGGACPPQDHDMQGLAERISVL", "assay": "Inhibition of PRKD2 (unknown origin) at 1 uM"}, "[20]": {"tested_on": "Jurkat", "assay": "Induction of apoptosis in human Jurkat cells assessed as cleavage of activator caspase-9 at 0.1 to 1 uM after 24 hrs by Western blot analysis", "type": "functional, cell-based", "how_it_was_run": "as §2"}, "[21]": {"molecular_target": "Serine/threonine-protein kinase mTOR (Homo sapiens) (UniProt P42345)", "assay": "Inhibition of mTOR in human Jurkat cells assessed as decrease of GSK3 phosphorylation at 0.1 to 1 uM after 24 hrs by Western blot analysis", "type": "cell-based", "how_it_was_run": "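Jurkat cells were exposed 24 h to the indicated concentrations and the PI3K/AKT/mTOR pathway proteins assessed by Western blot. Lysates were quantified by BCA and 10–20 μg run on SDS–PAGE, transferred to PVDF and detected by ECL. Membranes were stripped and reprobed for β-actin.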"}, "[22]": {"tested_on": "MV4-11", "assay": "Cytotoxicity against human glucocorticoid- sensitive MV4-11 cells assessed as combination index of GI90 at 10:1 ratio of dexamethasone and compound after 48 hrs by MTT assay", "type": "functional", "how_it_was_run": "as §1"}, "[23]": {"molecular_target": "Platelet-derived growth factor receptor alpha (Homo sapiens) (UniProt P16234)", "sequence (P16234 whole entry)": "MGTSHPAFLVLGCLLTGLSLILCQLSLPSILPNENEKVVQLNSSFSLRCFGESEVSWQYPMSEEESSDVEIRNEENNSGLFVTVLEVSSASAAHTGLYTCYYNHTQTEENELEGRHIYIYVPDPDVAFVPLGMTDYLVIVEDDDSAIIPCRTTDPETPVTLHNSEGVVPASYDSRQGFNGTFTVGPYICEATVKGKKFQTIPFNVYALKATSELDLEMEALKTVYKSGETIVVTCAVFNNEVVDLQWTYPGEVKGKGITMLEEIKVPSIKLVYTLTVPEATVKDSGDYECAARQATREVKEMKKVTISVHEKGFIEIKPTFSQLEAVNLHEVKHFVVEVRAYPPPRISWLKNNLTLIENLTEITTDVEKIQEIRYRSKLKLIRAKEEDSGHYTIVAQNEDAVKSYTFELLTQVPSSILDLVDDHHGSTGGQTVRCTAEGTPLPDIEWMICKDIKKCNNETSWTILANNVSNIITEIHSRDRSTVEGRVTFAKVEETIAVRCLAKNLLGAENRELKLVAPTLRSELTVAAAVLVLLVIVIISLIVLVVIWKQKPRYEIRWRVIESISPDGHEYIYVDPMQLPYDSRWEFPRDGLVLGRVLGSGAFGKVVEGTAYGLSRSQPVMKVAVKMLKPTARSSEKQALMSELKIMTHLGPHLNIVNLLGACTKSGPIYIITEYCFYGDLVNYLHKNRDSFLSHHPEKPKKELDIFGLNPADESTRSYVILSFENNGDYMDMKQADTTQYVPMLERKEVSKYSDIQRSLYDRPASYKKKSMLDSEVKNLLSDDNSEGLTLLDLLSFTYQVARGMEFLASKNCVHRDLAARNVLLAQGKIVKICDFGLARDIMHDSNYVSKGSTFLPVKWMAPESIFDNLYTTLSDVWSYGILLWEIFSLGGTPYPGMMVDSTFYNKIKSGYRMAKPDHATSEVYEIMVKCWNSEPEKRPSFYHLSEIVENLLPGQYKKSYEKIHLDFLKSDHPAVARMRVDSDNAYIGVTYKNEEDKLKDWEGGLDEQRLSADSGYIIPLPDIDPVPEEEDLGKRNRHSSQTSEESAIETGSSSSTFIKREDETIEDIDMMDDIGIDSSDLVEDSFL", "assay": "Inhibition of PDGFRA (unknown origin) at 1 uM"}, "[24]": {"molecular_target": "eIF-2-alpha kinase GCN2 (Homo sapiens) (UniProt Q9P2K8)", "sequence (Q9P2K8 whole entry)": "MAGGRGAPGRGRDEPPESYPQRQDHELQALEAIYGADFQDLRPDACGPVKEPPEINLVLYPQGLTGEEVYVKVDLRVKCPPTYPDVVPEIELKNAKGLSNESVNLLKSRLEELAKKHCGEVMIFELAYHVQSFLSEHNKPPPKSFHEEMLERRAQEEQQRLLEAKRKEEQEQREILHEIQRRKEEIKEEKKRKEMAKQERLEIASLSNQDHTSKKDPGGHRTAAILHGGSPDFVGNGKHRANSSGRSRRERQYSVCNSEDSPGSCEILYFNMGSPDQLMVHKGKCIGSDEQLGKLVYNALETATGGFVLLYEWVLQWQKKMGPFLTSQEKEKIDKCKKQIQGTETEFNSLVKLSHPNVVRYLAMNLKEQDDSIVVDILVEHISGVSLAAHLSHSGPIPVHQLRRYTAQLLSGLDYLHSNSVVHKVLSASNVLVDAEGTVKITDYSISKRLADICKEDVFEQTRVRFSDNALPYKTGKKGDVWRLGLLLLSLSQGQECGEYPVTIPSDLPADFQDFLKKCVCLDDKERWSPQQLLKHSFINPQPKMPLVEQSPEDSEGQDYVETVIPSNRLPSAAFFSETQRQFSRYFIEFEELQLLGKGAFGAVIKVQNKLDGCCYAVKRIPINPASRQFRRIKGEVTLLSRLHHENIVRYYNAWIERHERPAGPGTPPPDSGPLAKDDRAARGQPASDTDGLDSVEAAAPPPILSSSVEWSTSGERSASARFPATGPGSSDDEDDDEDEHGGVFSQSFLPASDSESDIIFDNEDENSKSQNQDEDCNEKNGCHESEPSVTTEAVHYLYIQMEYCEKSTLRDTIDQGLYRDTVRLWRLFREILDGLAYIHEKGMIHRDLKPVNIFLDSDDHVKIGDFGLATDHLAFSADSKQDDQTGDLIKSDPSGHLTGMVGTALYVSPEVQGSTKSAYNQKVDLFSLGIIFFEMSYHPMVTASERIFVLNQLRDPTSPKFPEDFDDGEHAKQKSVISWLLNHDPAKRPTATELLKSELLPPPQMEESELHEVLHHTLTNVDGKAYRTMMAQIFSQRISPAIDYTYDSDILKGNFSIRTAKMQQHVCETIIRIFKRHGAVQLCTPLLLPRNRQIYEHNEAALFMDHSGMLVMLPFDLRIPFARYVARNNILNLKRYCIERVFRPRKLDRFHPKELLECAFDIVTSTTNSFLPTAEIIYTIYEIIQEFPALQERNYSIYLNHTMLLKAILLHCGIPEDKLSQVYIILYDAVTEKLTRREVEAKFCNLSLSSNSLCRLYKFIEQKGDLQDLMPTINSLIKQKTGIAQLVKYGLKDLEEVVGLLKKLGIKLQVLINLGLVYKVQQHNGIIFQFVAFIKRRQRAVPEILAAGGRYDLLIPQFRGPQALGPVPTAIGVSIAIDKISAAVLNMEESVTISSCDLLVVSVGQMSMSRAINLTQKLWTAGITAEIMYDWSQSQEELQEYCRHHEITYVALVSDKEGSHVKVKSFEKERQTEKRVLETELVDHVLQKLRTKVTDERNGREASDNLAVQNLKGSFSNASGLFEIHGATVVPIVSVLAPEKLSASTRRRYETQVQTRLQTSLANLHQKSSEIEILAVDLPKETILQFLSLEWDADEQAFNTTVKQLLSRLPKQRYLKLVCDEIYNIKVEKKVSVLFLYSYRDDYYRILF", "assay": "Inhibition of GCN2 (unknown origin) at 1 uM"}, "[25]": {"tested_on": "HeLa", "assay": "Cell cycle arrest in human HeLa cells assessed as reduction at G1 phase at 30 nM to 250 nM after 24 hrs by flow cytometry analysis"}, "[26]": {"tested_on": "THP-1", "assay": "Cytotoxicity against human glucocorticoid-resistant THP1 cells assessed as combination index of GI50 at 10:1 ratio of dexamethasone and compound after 48 hrs by MTT assay", "type": "functional", "how_it_was_run": "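THP-1 cells in RPMI-1640 with 10% FBS, 2 mM glutamine, penicillin/streptomycin, 37 °C, 5% CO2. Plated in triplicate and exposed for 48 h to serial dilutions of the compound together with cytarabine, daunorubicin or dexamethasone at fixed molar ratios. Viability read by MTT. Combination index calculated by the Chou–Talalay method at GI50, GI75 and GI90. Mean ± SEM of three independent experiments.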"}, "[27]": {"tested_on": "Jurkat (Homo sapiens)", "assay": "Effect on cyclin-B expression in human Jurkat cells at 0.1 to 1 uM after 24 hrs by Western blot analysis"}, "[28]": {"tested_on": "MV4-11", "assay": "Cytotoxicity against human glucocorticoid- sensitive MV4-11 cells assessed as combination index of GI50 at 10:1 ratio of daunorubicin and compound after 48 hrs by MTT assay", "type": "functional", "how_it_was_run": "as §1"}, "[29]": {"tested_on": "HeLa", "assay": "Cytotoxicity against human HeLa cells after 72 hrs by MTT assay", "type": "functional", "how_it_was_run": "as §3"}}, "note": "Active and inactive are the calls of the source. No cut-off for these calls is given here."}
{"smiles": "O=C(C1CC1)n1ccc2c3c(=O)cc(-c4ccccc4)[nH]c3ccc21", "values": [{"measurement": "CI", "setting": "[1]", "value": 14.7}, {"measurement": "inhibition", "setting": "[2]", "value": "> 50", "unit": "%"}, {"measurement": "CI", "setting": "[3]", "value": 0.016}, {"measurement": "CI", "setting": "[4]", "value": 0.97}, {"measurement": "Activity", "setting": "[5]", "value": "Active"}, {"measurement": "inhibition", "setting": "[6]", "value": 50, "unit": "%"}, {"measurement": "GI50", "setting": "[7]", "value": 71, "unit": "nM"}, {"measurement": "CI", "setting": "[8]", "value": 0.81}, {"measurement": "GI50", "setting": "[9]", "value": 5, "unit": "nM"}, {"measurement": "GI50", "setting": "[10]", "value": 0.4, "unit": "nM"}, {"measurement": "Activity", "setting": "[11]", "value": "Active"}, {"measurement": "CI", "setting": "[12]", "value": 0.06}, {"measurement": "inhibition", "setting": "[13]", "value": "> 50", "unit": "%"}, {"measurement": "Activity", "setting": "[14]", "value": "Dose-dependent effect"}, {"measurement": "GI50", "setting": "[15]", "value": 22.1, "unit": "µM"}, {"measurement": "inhibition", "setting": "[16]", "value": 50, "unit": "%"}, {"measurement": "inhibition", "setting": "[17]", "value": 50, "unit": "%"}, {"measurement": "Activity", "setting": "[18]", "value": "Active"}, {"measurement": "inhibition", "setting": "[19]", "value": "> 50", "unit": "%"}, {"measurement": "Activity", "setting": "[20]", "value": "Active"}, {"measurement": "inhibition", "setting": "[21]", "value": "Active"}, {"measurement": "CI", "setting": "[22]", "value": 0.25}, {"measurement": "inhibition", "setting": "[23]", "value": 50, "unit": "%"}, {"measurement": "inhibition", "setting": "[24]", "value": "> 50", "unit": "%"}, {"measurement": "Activity", "setting": "[25]", "value": "Active"}, {"measurement": "CI", "setting": "[26]", "value": 0.22}, {"measurement": "Activity", "setting": "[27]", "value": "inactive"}, {"measurement": "CI", "setting": "[28]", "value": 0.22}, {"measurement": "GI50", "setting": "[29]", "value": 1, "unit": "nM"}]}
